Here are results for 38 sequences from the array DNA melting data of Ke et al. (doi:10.1101/2024.01.08.574731).

Data set [1] can be described thus: melting temperature; fluorescence melt of hairpins on a sequencing array, two-state fit, raised by 9.35 °C to match UV melts. Conditions: sodium 0.088 M. The method in brief:
(§1)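 Cy3 signals were normalised both to pre-quench Cy3 and to control constructs. They came from library hairpins carrying annealed Cy3 and quencher oligos on a sequenced MiSeq flow cell, imaged in 50 mM Na-HEPES pH 8.0, 25 mM NaCl, in 2.5 °C steps up to 60 °C. Bootstrapped two-state fits gave melting temperature and folding enthalpy, and four replicates were combined by inverse variance. Fitted temperatures were then raised by 9.35 °C to match UV melts.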

A short description of data set [2]: folding enthalpy; higher = less favourable; fluorescence melt of hairpins on a sequencing array, two-state fit. Conditions: sodium 0.088 M. The method in brief:
as §1

GATCCGGGCTCGGATC ((((((....)))))): the Tm in data set [1] came to 59.3 °C. Besides, the folding enthalpy in data set [2] is -44.6 kcal/mol.

On to GATCCGGGGCCGGATC ((((((....)))))), for which the Tm in data set [1] worked out at 61 °C. The folding enthalpy in data set [2] was -41.4 kcal/mol.

With GATCCGGGGGCGGATC ((((((....)))))), the Tm in data set [1] worked out at 60.1 °C. Besides, in data set [2], the folding enthalpy is -38.3 kcal/mol.

As for GATCCGGGTCGGATC ((((((...)))))), the Tm in data set [1] came to 58.6 °C. Further, the folding enthalpy in data set [2] was -29.6 kcal/mol.

On to GATCCGGTCCCGGATC ((((((....)))))), for which, in data set [1], the Tm amounted to 65.3 °C. In data set [2], the folding enthalpy was -35.4 kcal/mol.

As to GATCCGGTGACGGATC ((((((....)))))), the Tm in data set [1] worked out at 67.3 °C. Further, the folding enthalpy in data set [2] is -38.9 kcal/mol.

With GATCCGGTGCGGATC ((((((...)))))), the Tm in data set [1] came out at 57.5 °C. In addition, in data set [2], the folding enthalpy was -45.2 kcal/mol.

For the sequence GATCCGGTGGCGGATC ((((((....)))))), the Tm in data set [1] amounted to 56.5 °C. Also, in data set [2], the folding enthalpy was -31.4 kcal/mol.

Consider GATCCGGTGTCGGATC ((((((....)))))), for which the Tm in data set [1] came out at 57.6 °C. Further, in data set [2], the folding enthalpy was -37.2 kcal/mol.

Regarding GATCCGTAAACGGATC ((((((....)))))), the Tm in data set [1] is 60.3 °C. Besides, the folding enthalpy in data set [2] was -38.2 kcal/mol.

Take GATCCGTACCGGATC ((((((...)))))): the Tm in data set [1] was found to be 58.9 °C. The folding enthalpy in data set [2] was -34.8 kcal/mol.

GATCCGTATCCGGATC ((((((....)))))): in data set [1], the Tm amounted to 58.2 °C. Further, in data set [2], the folding enthalpy was -39 kcal/mol.

For GATCCGTATCGGATC ((((((...)))))), the Tm in data set [1] came out at 57.3 °C. Also, in data set [2], the folding enthalpy was -30.3 kcal/mol.

Consider GATCCGTCCCCGGATC ((((((....)))))), for which the Tm in data set [1] came out at 56.5 °C. Besides, the folding enthalpy in data set [2] is -32.1 kcal/mol.

With GATCCGTCGTCGGATC ((((((....)))))), the Tm in data set [1] was found to be 60.1 °C. In addition, the folding enthalpy in data set [2] is -36.3 kcal/mol.

Turning to GATCCGTGACGGATC ((((((...)))))), the Tm in data set [1] is 59.9 °C. Moreover, the folding enthalpy in data set [2] was -38.3 kcal/mol.

Regarding GATCCGTGCCCGGATC ((((((....)))))), in data set [1], the Tm was found to be 56.6 °C. Further, the folding enthalpy in data set [2] was -50.9 kcal/mol.

For the sequence GATCCGTGCGCGGATC ((((((....)))))), the Tm in data set [1] came to 65 °C. In addition, the folding enthalpy in data set [2] was -48.4 kcal/mol.

On to GATCCGTGGCCGGATC ((((((....)))))), for which the Tm in data set [1] amounted to 57.7 °C. Besides, the folding enthalpy in data set [2] was -39.1 kcal/mol.

Regarding GATCCGTTAACGGATC ((((((....)))))), the Tm in data set [1] is 64 °C. The folding enthalpy in data set [2] is -43.2 kcal/mol.

Turning to GATCCGTTACCGGATC ((((((....)))))), the Tm in data set [1] was 59.5 °C. The folding enthalpy in data set [2] is -34.6 kcal/mol.

For the sequence GATCCGTTCCCGGATC ((((((....)))))), the Tm in data set [1] stood at 55.7 °C. In data set [2], the folding enthalpy is -43.4 kcal/mol.

In the case of GATCCGTTCGCGGATC ((((((....)))))), the Tm in data set [1] was 61.3 °C. Also, in data set [2], the folding enthalpy is -50.4 kcal/mol.

With GATCCGTTCTCGGATC ((((((....)))))), the Tm in data set [1] is 60.7 °C. For the same sequence, in data set [2], the folding enthalpy was -42.2 kcal/mol.

For GATCCTAAAAAGGATC ((((((....)))))), the Tm in data set [1] was found to be 47.6 °C. The folding enthalpy in data set [2] is -27.9 kcal/mol.

As to GATCCTAAGTAGGATC ((((((....)))))), in data set [1], the Tm is 51.7 °C. Further, in data set [2], the folding enthalpy is -39.5 kcal/mol.

Consider GATCCTAATAAGGATC ((((((....)))))), for which the Tm in data set [1] turned out to be 50.8 °C. Besides, in data set [2], the folding enthalpy is -40.1 kcal/mol.

As to GATCCTACAAGGATC ((((((...)))))), in data set [1], the Tm turned out to be 54.5 °C. In addition, the folding enthalpy in data set [2] was -33.6 kcal/mol.

Turning to GATCCTACACAGGATC ((((((....)))))), the Tm in data set [1] came to 51.6 °C. Also, the folding enthalpy in data set [2] is -35.9 kcal/mol.

Regarding GATCCTACCAAGGATC ((((((....)))))), the Tm in data set [1] was 53.2 °C. For the same sequence, the folding enthalpy in data set [2] was -38.1 kcal/mol.

As for GATCCTACCCAGGATC ((((((....)))))), in data set [1], the Tm was 51.2 °C. Moreover, the folding enthalpy in data set [2] was -39.9 kcal/mol.

Consider GATCCTACTAAGGATC ((((((....)))))), for which, in data set [1], the Tm amounted to 52.5 °C. Besides, in data set [2], the folding enthalpy is -35.1 kcal/mol.

Regarding GATCCTAGAAAGGATC ((((((....)))))), the Tm in data set [1] worked out at 48.5 °C. In data set [2], the folding enthalpy is -30.6 kcal/mol.

Take GATCCTAGCTAGGATC ((((((....)))))): in data set [1], the Tm turned out to be 54.1 °C. The folding enthalpy in data set [2] is -56.9 kcal/mol.

With GATCCTAGGTAGGATC ((((((....)))))), in data set [1], the Tm turned out to be 52.9 °C. The folding enthalpy in data set [2] is -38.7 kcal/mol.

Turning to GATCCTAGTAAGGATC ((((((....)))))), in data set [1], the Tm was found to be 52.2 °C. The folding enthalpy in data set [2] was -41.1 kcal/mol.

With GATCCTAGTAGGATC ((((((...)))))), in data set [1], the Tm amounted to 52.4 °C. The folding enthalpy in data set [2] is -34.1 kcal/mol.

Take GATCCTAGTGAGGATC ((((((....)))))): the Tm in data set [1] came to 50.9 °C. In addition, the folding enthalpy in data set [2] is -36.2 kcal/mol.
